The values below come from ChEMBL document CHEMBL3593165, “Enzymatic synthesis of bile acid derivatives and biological evaluation against Trypanosoma cruzi” (Bioorg Med Chem, 2015).

SMILES strings stand for the structures. Activity calls are given as the source filed them. No cut-off for these calls is given here.

The subject of test [1] is Trypanosoma cruzi. Put plainly: Antiparasitic activity against Trypanosoma cruzi strain CL Brener epimastigotes at 300 uM after 12 days by ELISA reader. The class given is functional. In a few lines:
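T. cruzi CL Brener epimastigotes were grown at 28 °C in LIT medium with 10% heat-inactivated FBS, […], streptomycin and penicillin. Cells were seeded at 5 × 10^6 cells/mL with compound (0.14–300 µM, DMSO ≤0.5% v/v final) for 12 days at 28 °C. Benznidazole served as positive control, with drug-free and parasite-free controls. Growth was read daily at 600 nm in three independent assays.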

In test [2] the test system is Trypanosoma cruzi. Put plainly: Antiparasitic activity against Trypanosoma cruzi strain CL Brener epimastigotes after 12 days by ELISA reader. The class given is functional. To be noted: 288 h. A digest of the protocol:
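CL Brener epimastigotes grown at 28 °C in LIT medium with 10% heat-inactivated FBS, hemin, streptomycin and penicillin. Seeded at final 5 × 10^6 cells/mL and exposed to compounds across 0.14–300 µM for 12 days at 28 °C. DMSO vehicle, final ≤0.5% (v/v). Growth read daily at 600 nm. IC50 taken from dose-response curves from three independent assays.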

With `CCOC(=O)CC[C@@H](C)[C@H]1CC[C@H]2[C@@H]3CC[C@@H]4C[C@H](OC(C)=O)CC[C@]4(C)[C@H]3C[C@H](O)[C@]12C`, the inhibition result in the test with Trypanosoma cruzi [1] is “inactive”.
The same measure, in the same setting: the entry for `CCOC(=O)CC[C@@H](C)[C@H]1CC[C@H]2[C@@H]3CC[C@@H]4C[C@H](OC(C)=O)CC[C@]4(C)[C@H]3CC[C@]12C` is “inactive”.
For the compound `CC(=O)O[C@@H]1CC[C@@]2(C)[C@@H](C1)C[C@@H](OC(C)=O)[C@@H]1[C@@H]2CC[C@]2(C)[C@@H]([C@H](C)CCC(=O)O)CC[C@@H]12`, the IC50 (as a rule, the concentration that gives 50% inhibition) with Trypanosoma cruzi [2] worked out at 22.8 µM.
As for `CC(=O)O[C@H]1C[C@H]2[C@@H](CC[C@@H]3C[C@H](O)CC[C@@]32C)[C@@H]2CC[C@H]([C@H](C)CCC(=O)O)[C@@]12C`, the inhibition result in the test with Trypanosoma cruzi [1] is “inactive”.
Take `CCOC(=O)CC[C@@H](C)[C@H]1CC[C@H]2[C@@H]3[C@H](O)C[C@@H]4C[C@H](OC(C)=O)CC[C@]4(C)[C@H]3CC[C@]12C`: in the test on Trypanosoma cruzi [2], inhibition was half-maximal at 8.6 µM (IC50).
On to `CCOC(=O)CC[C@@H](C)[C@H]1CC[C@H]2[C@@H]3CC[C@@H]4C[C@H](O)CC[C@]4(C)[C@H]3C[C@H](O)[C@]12C`, for which the inhibition entry with Trypanosoma cruzi [1] is “inactive”.
As to `CCOC(=O)CC[C@@H](C)[C@H]1CC[C@H]2[C@@H]3CC[C@@H]4C[C@H](O)CC[C@]4(C)[C@H]3CC[C@]12C`, in the test with Trypanosoma cruzi [2], half-maximal inhibition (IC50) was put at 266 µM.
On to `CC(=O)O[C@@H]1CC[C@@]2(C)[C@H](CC[C@@H]3[C@@H]2C[C@H](O)[C@]2(C)[C@@H]([C@H](C)CCC(=O)O)CC[C@@H]32)C1`, for which the inhibition result in the test on Trypanosoma cruzi [1] is “inactive”.
Take `C[C@H](CCC(=O)O)[C@H]1CC[C@H]2[C@@H]3[C@H](O)C[C@@H]4C[C@H](O)CC[C@]4(C)[C@H]3CC[C@]12C` [CHENODIOL]: the inhibition entry in the test with Trypanosoma cruzi [1] was “inactive”. The compound also came in with an IC50 with Trypanosoma cruzi [2] of 236 µM.
Turning to `CCOC(=O)CC[C@@H](C)[C@H]1CC[C@H]2[C@@H]3[C@H](OC(C)=O)C[C@@H]4C[C@H](O)CC[C@]4(C)[C@H]3CC[C@]12C`, the half-inhibitory concentration (IC50) in the test on Trypanosoma cruzi [2] came to 295 µM.
For the compound `CCOC(=O)CC[C@@H](C)[C@H]1CC[C@H]2[C@@H]3[C@H](O)C[C@@H]4C[C@H](O)CC[C@]4(C)[C@H]3CC[C@]12C`, the inhibition entry in the test on Trypanosoma cruzi [1] is “inactive”.
Still for that read-out and setting: with `CC(=O)O[C@@H]1CC[C@@]2(C)[C@@H](C1)C[C@@H](O)[C@@H]1[C@@H]2CC[C@]2(C)[C@@H]([C@H](C)CCC(=O)O)CC[C@@H]12` the entry was “inactive”.
